For test [1], the species on record is Cavia porcellus. Description: Inhibition of isolated guinea pig ileum contraction induced by electrical stimulation. Type of test: functional. The method, boiled down:
(§1)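 Electrical field stimulation was applied after 30-40 min equilibration: train 100 ms, pulse width 1 ms, pulse interval 10 ms, supramaximal 20 V. Compounds were added cumulatively at 3-fold steps (0.1 nM to 1 µM), with parallel runs in 10 nM naloxone. Isotonic tension was recorded as % of control […]. Efficacy is the maximal inhibition; EC50 is the half-maximal concentration. Mean ± SEM, 4-6 experiments.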

The species entered for test [2] is Cavia porcellus. As to the kind of experiment: Efficacy against isolated guinea pig ileum contraction induced by electrical stimulation. In kind it is functional. The method, boiled down: as §1
In test [3] the target is Delta-type opioid receptor (Rattus norvegicus) (UniProt P33533). As to the kind of experiment: Inhibition of [3H]naltrindole binding to rat whole brain Opioid receptor delta at 1-10 uM. The method, boiled down:
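Brain (minus cerebellum) membranes were labelled with [3H]naltrindole as the δ radioligand. […] Mean ± SEM, n experiments.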

For another test, the target named is Mu-type opioid receptor (Rattus norvegicus, UniProt P33535). Description: Inhibition of [3H]DAMGO binding to rat whole brain Opioid receptor mu. Put shortly:
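Rat whole-brain (minus cerebellum) membranes (0.3 mg protein) were incubated with 0.7 nM [3H]DAMGO and peptide (1 nM to 10 µM) for 2 h at 25 °C. Buffer was 50 mM Tris-HCl pH 7.4, 5 mM MgCl2, with protease inhibitors. Nonspecific binding was defined with 10 µM BNTX. Bound ligand was separated by GF/C filtration. Mean ± SEM, ≥3 experiments.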

The structures appear in SMILES notation. Where a SMILES comes first, the peptide text is derived from it. [ ]: non-standard residue; d: D form.

Chain of Delta-type opioid receptor (Rattus norvegicus) (P33533 whole entry): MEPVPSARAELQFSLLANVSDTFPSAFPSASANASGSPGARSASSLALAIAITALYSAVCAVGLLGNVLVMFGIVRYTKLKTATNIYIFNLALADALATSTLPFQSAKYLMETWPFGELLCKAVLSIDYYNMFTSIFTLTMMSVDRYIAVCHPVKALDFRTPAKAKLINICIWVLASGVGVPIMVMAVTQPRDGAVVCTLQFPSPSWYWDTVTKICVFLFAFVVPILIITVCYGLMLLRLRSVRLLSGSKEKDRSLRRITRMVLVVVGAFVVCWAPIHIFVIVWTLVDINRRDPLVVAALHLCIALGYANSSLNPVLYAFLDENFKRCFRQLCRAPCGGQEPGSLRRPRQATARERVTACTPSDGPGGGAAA
Chain of Mu-type opioid receptor (P33535 whole entry): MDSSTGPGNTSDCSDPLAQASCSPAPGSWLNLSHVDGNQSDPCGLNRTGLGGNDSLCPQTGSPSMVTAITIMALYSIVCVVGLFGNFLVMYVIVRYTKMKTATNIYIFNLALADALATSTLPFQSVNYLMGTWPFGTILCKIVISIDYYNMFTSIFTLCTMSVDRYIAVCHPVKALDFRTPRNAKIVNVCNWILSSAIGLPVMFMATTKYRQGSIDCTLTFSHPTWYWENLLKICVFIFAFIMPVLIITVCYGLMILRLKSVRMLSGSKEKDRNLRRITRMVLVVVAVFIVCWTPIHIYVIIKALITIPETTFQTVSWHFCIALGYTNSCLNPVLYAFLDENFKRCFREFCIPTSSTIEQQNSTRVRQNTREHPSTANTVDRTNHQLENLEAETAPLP

The EC50 is the concentration needed to bring the measured effect to its halfway point. Lower therefore signals an effect from little substance. By inhibition is commonly meant the relative decrease from the control value, in per cent. As a reminder, the Ki is the equilibrium dissociation constant of an inhibitor or competing ligand from its target. Lower therefore signals tighter binding. In the test listed under Cavia porcellus [1], `NC(=O)[C@@H]1CSC([C@H](Cc2ccccc2)NC(=O)[C@@H]2CCCN2C(=O)[C@@H](N)Cc2ccc(O)cc2)N1` (stereo partly drawn) returned a half-maximal effective concentration (EC50) of 9.7 nM. In the test filed under Cavia porcellus [2], this compound had an Efficacy of 65%. In test [3], the inhibition worked out at 22.7%. The compound further gave a Ki at Mu-type opioid receptor of 14.1 nM.
In the test listed under Cavia porcellus [1], `NC(=O)[C@@H]1CCCN1C(=O)[C@H](Cc1ccccc1)NC(=O)[C@@H]1CCCN1C(=O)[C@@H](N)Cc1ccc(O)cc1` (H-YPFP-NH2) [listing 1 of 2 here] returned a concentration giving a half-maximal response (EC50) of 13 nM. For the same compound, affinity at Mu-type opioid receptor was put at a Ki of 25.6 nM.
As to `NC(=O)[C@@H]1CCCN1C(=O)[C@H](Cc1ccccc1)NC(=O)[C@@H]1CCCN1C(=O)[C@@H](N)Cc1ccc(O)cc1` (H-YPFP-NH2) [listing 2 of 2 here], the Efficacy in the test filed under Cavia porcellus [2] amounted to 65%.
With `C[C@@H](NC(=O)[C@@H](N)Cc1ccc(O)cc1)C(=O)NCC(=O)N(C)[C@@H](Cc1ccccc1)C(=O)NCCO` [DAMGO], in the test filed under Cavia porcellus [1], the response was half-maximal at 36.2 nM (EC50). For the same compound, the Efficacy in the test filed under Cavia porcellus [2] turned out to be 61%.
In the test listed under Cavia porcellus [1], `NC(=O)[C@@H]1CSC([C@H](Cc2c[nH]c3ccccc23)NC(=O)[C@@H]2CCCN2C(=O)[C@@H](N)Cc2ccc(O)cc2)N1` (stereo partly drawn) returned a concentration giving a half-maximal response (EC50) of 28 nM. The same compound displayed an Efficacy in the test listed under Cavia porcellus [2] of 70%. The inhibition in test [3] was 67.8%. The same compound returned an inhibition constant Ki at Mu-type opioid receptor of 178 nM.
In the test listed under Cavia porcellus [2], `NC(=O)[C@@H]1CCCN1C(=O)[C@H](Cc1ccccc1)NC(=O)[C@@H]1CSC([C@@H](N)Cc2ccc(O)cc2)N1` (stereo partly drawn) showed an Efficacy of 17%. In addition, the inhibition in test [3] is 10.2%.
The compound `CN1CC[C@]23c4c5ccc(O)c4O[C@H]2[C@@H](O)C=C[C@H]3[C@H]1C5` [MORPHINE] displayed an Efficacy in the test listed under Cavia porcellus [2] of 66%.
As to `NC(=O)[C@H]1CCCN1C(=O)[C@H](Cc1ccccc1)NC(=O)[C@@H]1CCCN1C(=O)[C@@H](N)Cc1ccc(O)cc1` (H-YPF[dP]-NH2), the inhibition in test [3] turned out to be 23.6%.
In the test listed under Cavia porcellus [1], `CN(C)C(=O)C(CCN1CCC(O)(c2ccc(Cl)cc2)CC1)(c1ccccc1)c1ccccc1` [LOPERAMIDE] yielded a concentration giving a half-maximal response (EC50) of 489 nM. The compound further displayed an Efficacy in the test listed under Cavia porcellus [2] of 11%.
`NC(=O)[C@@H]1CSC([C@@H](Cc2ccccc2)NC(=O)[C@@H]2CCCN2C(=O)[C@@H](N)Cc2ccc(O)cc2)N1` (stereo partly drawn) returned a concentration for a half-maximal effect (EC50) in the test filed under Cavia porcellus [1] of 36 nM. Besides, in the test listed under Cavia porcellus [2], the Efficacy turned out to be 71%. For the same compound, in test [3], the inhibition worked out at 42.2%. On Mu-type opioid receptor, the Ki stood at 290 nM.

The values above are taken from ChEMBL document CHEMBL1143626, “Morphiceptin analogues containing a dipeptide mimetic structure: an investigation on the bioactive topology at the mu-receptor” (J Med Chem, 2005).
